The target in data set [1] is Acyl-CoA (8-3)-desaturase (Rattus norvegicus, UniProt Q920R3). Description: Displacement of [3H]T-3364366 from D5D in rat liver microsomal membrane preincubated for 15 mins followed by radioligand addition measured after 150 mins by TopCount microscintillation counting assay. The format is cell membranes. Put shortly: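 Rat liver microsome fraction (30 μg/well) preincubated 15 min with test compound at room temperature in 10 mM Tris-HCl pH 7.5, 100 mM KCl, 10 mM NaF buffer, 200 μL/well; bound ligand trapped on GF/C filters, washed 5× with ice-cold buffer, counted by scintillation. Nonspecific binding with 10 μM unlabeled T-3364366; IC50 from three-parameter logistic fit.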

Data set [2] concerns the target Acyl-CoA (8-3)-desaturase (Homo sapiens, UniProt O60427). Description: Inhibition of D5D in human HepG2 cells assessed as [14C]AA formation from [14C]DGLA preincubated for 30 mins followed by [14C]eicosatrienoic acid addition measured after 3 hrs by TLC analysis. It is filed as cell-based. A digest of the protocol: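 HepG2 plated at 1 × 10^5 cells/well, cultured overnight in DMEM/10% FBS, PBS-washed, then preincubated 30 min at 37 °C with compound in DMEM with penicillin/streptomycin and 0.3% BSA. 0.1 μCi [14C]eicosatrienoic acid added and cells incubated 3 h at 37 °C; lipids saponified overnight at 55 °C with NaOH, acidified, extracted with chloroform/MeOH, separated by TLC.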

Data set [3] can be described thus: Drug metabolism in human hepatocytes assessed as 5-(4-fluorophenyl)-4-hydroxy-3-(3-methoxyphenyl)oxazolidin-2-one formation by LC-MS/MS analysis. The format is ADME, cell-based, Hepatocyte. Put shortly: (§1)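 Human or mouse hepatocytes incubated with compound; metabolites identified by LC/MS/MS and formation ratio (%) calculated as metabolite UV peak area after incubation over parent peak area before incubation × 100, assuming equal extinction coefficients.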

A short description of data set [4]: Drug metabolism in human hepatocytes assessed as 3-(5-(4-fluorophenyl)-4-hydroxy-2-oxooxazolidin-3-yl)phenyl hydrogen sulfate formation by LC-MS/MS analysis. It is filed as ADME, cell-based, Hepatocyte. Put shortly: as §1
Data set [5] in a line: Drug metabolism in mouse hepatocytes assessed as 5-(4-fluorophenyl)-3-(3-hydroxyphenyl)oxazolidin-2-one formation by LC-MS/MS analysis. The format is ADME, cell-based, Hepatocyte. Put shortly:
as §1

Data set [6] is described as follows: Drug metabolism in mouse hepatocytes assessed as 5-(4-fluorophenyl)-4-hydroxy-3-(3-methoxyphenyl)oxazolidin-2-one formation by LC-MS/MS analysis. It is filed as ADME, cell-based, Hepatocyte. Put shortly:
as §1

The nature of data set [7]: Drug metabolism in mouse hepatocytes assessed as 3-(5-(4-fluorophenyl)-4-hydroxy-2-oxooxazolidin-3-yl)phenyl hydrogen sulfate formation by LC-MS/MS analysis. It is filed as ADME, cell-based, Hepatocyte. A digest of the protocol: as §1
Data set [8] deals with Liver. Description: Drug metabolism in mouse liver assessed as 5-(4-fluorophenyl)-3-(3-hydroxyphenyl)oxazolidin-2-one formation at 488 mg/kg/day, po by LC-MS/MS analysis. The settings on record: in vivo. The format is ADME, organism-based. Put shortly:
(§2)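 Mice given compound orally as dietary admixture at 488 mg kg−1 day−1; liver concentrations of parent and metabolites determined by LC/MS/MS, metabolites quantified assuming extinction coefficient equal to parent.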

The subject of data set [9] is Liver. Description: Drug metabolism in mouse liver assessed as 3-(5-(4-fluorophenyl)-2-oxooxazolidin-3-yl)phenyl hydrogen sulfate formation at 488 mg/kg/day, po by LC-MS/MS analysis. The settings on record: in vivo. It is filed as ADME, organism-based. Put shortly: as §2
Data set [10] relates to Liver. Description: Drug metabolism in mouse liver assessed as (2S,3S,4S,5R,6S)-6-(5-(4-fluorophenyl)-3-(3-methoxyphenyl)-2-oxooxazolidin-4-yloxy)-3,4,5-trihydroxytetrahydro-2H-pyran-2-carboxylic acid formation at 488 mg/kg/day, po by LC-MS/MS analysis. The format is ADME, organism-based. As to conditions: in vivo. A digest of the protocol:
as §2

For data set [11], the system named is Liver. Description: Drug metabolism in mouse liver assessed as (2S,3S,4S,5R,6S)-6-(3-(5-(4-fluorophenyl)-2-oxooxazolidin-3-yl)phenoxy)-3,4,5-trihydroxytetrahydro-2H-pyran-2-carboxylic acid formation at 488 mg/kg/day, po by LC-MS/MS analysis. It is filed as ADME, organism-based. As to conditions: in vivo. Put shortly:
as §2

Data set [12] concerns Liver. Description: Drug metabolism in mouse liver assessed as 5-(4-fluorophenyl)-4-hydroxy-3-(3-methoxyphenyl)oxazolidin-2-one formation at 488 mg/kg/day, po by LC-MS/MS analysis. As to conditions: in vivo. The format is ADME, organism-based. Put shortly: as §2
In data set [13] the test system is Liver. Description: Drug metabolism in mouse liver assessed as 3-(5-(4-fluorophenyl)-4-hydroxy-2-oxooxazolidin-3-yl)phenyl hydrogen sulfate formation at 488 mg/kg/day, po by LC-MS/MS analysis. It is filed as ADME, organism-based. The settings on record: in vivo. A digest of the protocol: as §2
Data set [14] is described as follows: Drug stability in human hepatocytes by LC-MS/MS analysis. It is filed as ADME, cell-based, Hepatocyte.
Data set [15] in a line: Drug stability in mouse hepatocytes by LC-MS/MS analysis. The format is ADME, cell-based, Hepatocyte.

Data on 1 compound can be found in ChEMBL document CHEMBL4024749, “Discovery of 3,5-Diphenyl-4-methyl-1,3-oxazolidin-2-ones as Novel, Potent, and Orally Available Δ-5 Desaturase (D5D) Inhibitors” (J Med Chem, 2017).

Sequence of Acyl-CoA (8-3)-desaturase (Rattus norvegicus, UniProt Q920R3) (Q920R3 whole entry): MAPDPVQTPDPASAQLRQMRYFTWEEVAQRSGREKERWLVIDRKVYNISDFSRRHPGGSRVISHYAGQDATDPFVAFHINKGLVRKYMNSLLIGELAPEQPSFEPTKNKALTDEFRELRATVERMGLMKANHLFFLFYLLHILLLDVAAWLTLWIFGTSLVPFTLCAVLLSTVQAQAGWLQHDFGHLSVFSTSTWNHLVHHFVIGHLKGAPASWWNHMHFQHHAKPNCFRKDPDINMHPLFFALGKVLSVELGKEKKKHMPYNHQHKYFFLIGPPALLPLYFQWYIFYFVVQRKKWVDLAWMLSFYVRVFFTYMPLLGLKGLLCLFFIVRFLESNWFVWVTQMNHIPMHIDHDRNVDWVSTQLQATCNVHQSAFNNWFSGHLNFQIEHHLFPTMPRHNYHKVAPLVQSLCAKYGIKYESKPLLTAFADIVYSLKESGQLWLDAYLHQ
Sequence of Acyl-CoA (8-3)-desaturase (Homo sapiens, UniProt O60427) (O60427 whole entry): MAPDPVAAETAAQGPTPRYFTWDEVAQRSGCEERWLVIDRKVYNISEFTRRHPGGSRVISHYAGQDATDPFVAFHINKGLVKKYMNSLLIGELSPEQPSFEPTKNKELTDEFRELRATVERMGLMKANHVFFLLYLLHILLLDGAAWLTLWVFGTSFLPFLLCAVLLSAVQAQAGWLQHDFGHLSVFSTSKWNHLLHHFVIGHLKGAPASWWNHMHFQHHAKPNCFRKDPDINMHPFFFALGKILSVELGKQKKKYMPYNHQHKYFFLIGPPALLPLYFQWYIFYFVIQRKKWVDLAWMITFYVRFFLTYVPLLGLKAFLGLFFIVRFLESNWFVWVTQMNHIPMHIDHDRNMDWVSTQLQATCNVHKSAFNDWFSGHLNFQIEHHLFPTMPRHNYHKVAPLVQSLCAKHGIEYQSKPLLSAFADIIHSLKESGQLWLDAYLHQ

As to `COc1cccc(N2CC(c3ccc(F)cc3)OC2=O)c1` (racemic), the IC50 in data set [1] stood at 8.5 nM; in data set [2] it was 4.1 nM. Moreover, the Drug metabolism result was “Metabolite_Notdetected” in data set [3]; “Metabolite_Notdetected” in data set [4]; “Metabolite_Notdetected” in [5]; “Metabolite_Notdetected” in [6]; “Metabolite_Notdetected” in data set [7]; 0.51 to 1.21 µg/g in the data set with Liver [8]. Further, the Drug metabolism was 4.41 to 12.9 µg/g in the data set on Liver [9]; “Metabolite_Notdetected” with Liver [10]; 0.83 to 2.5 µg/g in the data set on Liver [11]; 0.25 to 0.65 µg/g in the data set with Liver [12]; 0.48 to 1.78 µg/g in the data set on Liver [13]. The results for the Stability in [14] and in [15] were 22.5% and 2.3%, respectively.
